# ChEMBL document CHEMBL1139306, “Design and synthesis of pyrazole derivatives as potent and selective inhibitors of tissue-nonspecific alkaline phosphatase (TNAP)” (Bioorg Med Chem Lett, 2009)
# Legend:
# [1] = biological target: T1, Alkaline phosphatase, tissue-nonspecific isozyme (Homo sapiens, UniProt P05186); assay: Inhibition of TNSALP
# T1 sequence (P05186 whole entry): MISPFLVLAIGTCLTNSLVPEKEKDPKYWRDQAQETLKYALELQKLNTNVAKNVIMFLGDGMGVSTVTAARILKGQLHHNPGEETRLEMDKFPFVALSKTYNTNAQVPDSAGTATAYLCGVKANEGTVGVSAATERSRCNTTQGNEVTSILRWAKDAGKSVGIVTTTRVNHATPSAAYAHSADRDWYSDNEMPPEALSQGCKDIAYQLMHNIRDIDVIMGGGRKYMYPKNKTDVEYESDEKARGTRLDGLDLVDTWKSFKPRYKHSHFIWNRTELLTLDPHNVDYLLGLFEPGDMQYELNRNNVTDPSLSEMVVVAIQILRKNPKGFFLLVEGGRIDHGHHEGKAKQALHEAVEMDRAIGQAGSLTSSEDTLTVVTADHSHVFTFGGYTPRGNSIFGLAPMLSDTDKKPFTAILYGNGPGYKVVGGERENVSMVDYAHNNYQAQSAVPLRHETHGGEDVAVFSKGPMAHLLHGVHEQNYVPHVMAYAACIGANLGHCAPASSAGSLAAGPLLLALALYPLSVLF
# Outline: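 TNAP activity read on an EnVision plate reader in 100 mM diethanolamine-HCl, pH 9.8, with 1 mM MgCl₂, 20 μM ZnCl₂ and 50 μM CDP-star as substrate.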
# [2] = biological target: Glyceraldehyde-3-phosphate dehydrogenase (Homo sapiens, UniProt P04406); assay: Inhibition of GAPDH
# [3] = biological target: Alkaline phosphatase, placental type (Homo sapiens, UniProt P05187); assay: Inhibition of PLAP
# [4] = Selectivity of TNSALP over GAPDH
# [5] = Selectivity of TNSALP over PLAP
# Glyceraldehyde-3-phosphate dehydrogenase, sequence (P04406 whole entry): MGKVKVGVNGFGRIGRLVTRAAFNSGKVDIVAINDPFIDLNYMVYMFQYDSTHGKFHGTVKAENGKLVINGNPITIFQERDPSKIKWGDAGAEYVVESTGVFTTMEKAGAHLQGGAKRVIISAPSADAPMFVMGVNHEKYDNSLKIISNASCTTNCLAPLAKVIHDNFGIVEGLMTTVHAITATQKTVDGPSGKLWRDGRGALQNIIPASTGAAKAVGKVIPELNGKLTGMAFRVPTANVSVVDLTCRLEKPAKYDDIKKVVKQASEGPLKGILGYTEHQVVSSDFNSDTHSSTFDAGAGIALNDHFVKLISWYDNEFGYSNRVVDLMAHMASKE
# Alkaline phosphatase, placental type, sequence (P05187 whole entry): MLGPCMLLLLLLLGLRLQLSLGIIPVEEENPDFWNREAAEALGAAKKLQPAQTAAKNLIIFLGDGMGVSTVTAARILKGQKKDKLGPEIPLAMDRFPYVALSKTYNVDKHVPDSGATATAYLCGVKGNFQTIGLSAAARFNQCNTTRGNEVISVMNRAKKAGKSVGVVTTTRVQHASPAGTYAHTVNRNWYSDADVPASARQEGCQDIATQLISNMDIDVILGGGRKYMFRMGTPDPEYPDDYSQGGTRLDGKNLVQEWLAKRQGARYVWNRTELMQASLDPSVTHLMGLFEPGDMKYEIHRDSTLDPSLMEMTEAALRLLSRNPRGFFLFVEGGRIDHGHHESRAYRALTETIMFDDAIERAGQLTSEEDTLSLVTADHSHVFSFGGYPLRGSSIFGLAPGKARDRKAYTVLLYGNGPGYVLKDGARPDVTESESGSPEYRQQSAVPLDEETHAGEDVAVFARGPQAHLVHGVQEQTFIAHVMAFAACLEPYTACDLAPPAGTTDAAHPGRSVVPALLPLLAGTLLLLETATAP
Compound,IC50 [1],other results
O=C(c1cc(-c2ccc(Cl)cc2Cl)n[nH]1)N1CCOCC1,574 nM,
O=C(NCCO)c1cc(-c2ccc(Cl)cc2Cl)n[nH]1,44 nM,
COCCNC(=O)c1cc(-c2ccc(Cl)cc2Cl)n[nH]1,46 nM,
O=C(NCCO)c1cc(-c2ccc(Cl)c(Cl)c2Cl)n[nH]1,,IC50 [2]: > 10 µM; IC50 [3]: > 10 µM; fold change (FC) [4]: 2000; fold change (FC) [5]: 2000
CC(C)NC(=O)c1cc(-c2cc(F)c(Cl)cc2Cl)n[nH]1,4850 nM,
O=C(NCCO)c1cc(-c2cc(F)c(Cl)cc2Cl)n[nH]1,100 nM,
O=C(c1cc(-c2ccc(Cl)cc2Cl)n[nH]1)N1CCCCCC1,1450 nM,
CN(C)C(=O)c1cc(-c2ccc(Cl)cc2Cl)n[nH]1,119 nM,
CC(C)CNC(=O)c1cc(-c2ccc(Cl)cc2Cl)n[nH]1,82 nM,
O=C(NCCO)c1cc(-c2cc(F)c(F)cc2F)n[nH]1,134 nM,
O=C(NCCCCO)c1cc(-c2ccc(Cl)cc2Cl)n[nH]1,35 nM,
NNC(=O)c1cc(-c2ccc(Cl)cc2Cl)n[nH]1,44 nM,
CC(C)(C)NC(=O)c1cc(-c2ccc(Cl)cc2Cl)n[nH]1,398 nM,
O=C(NCCCO)c1cc(-c2ccc(Cl)cc2Cl)n[nH]1,31 nM,
O=C(NCCO)c1cc(-c2ccc(F)cc2F)n[nH]1,35 nM,
O=C(c1cc(-c2cc(F)c(Cl)cc2Cl)n[nH]1)N(CCO)CCO,127 nM,
O=C(c1cc(-c2ccc(Cl)cc2Cl)n[nH]1)N1CCN(CCO)CC1,375 nM,
CN(C)C(=O)c1cc(-c2cc(F)c(Cl)cc2Cl)n[nH]1,324 nM,
CC(C)CCNC(=O)c1cc(-c2ccc(Cl)cc2Cl)n[nH]1,459 nM,
CN1CCN(C(=O)c2cc(-c3ccc(Cl)cc3Cl)n[nH]2)CC1,828 nM,
CC(C)NC(=O)c1cc(-c2ccc(Cl)cc2Cl)n[nH]1,51 nM,
CCN(CC)C(=O)c1cc(-c2ccc(Cl)cc2Cl)n[nH]1,285 nM,
O=C(NCCCO)c1cc(-c2cc(F)c(Cl)cc2Cl)n[nH]1,56 nM,
O=C(c1cc(-c2ccc(Cl)cc2Cl)n[nH]1)N(CCO)CCO,47 nM,
CCN1CCN(C(=O)c2cc(-c3ccc(Cl)cc3Cl)n[nH]2)CC1,488 nM,
